# From ChEMBL document CHEMBL3286166, “Structure-activity relationships of the truncated norzoanthamines exhibiting collagen protection toward anti-osteoporotic activity” (Bioorg Med Chem, 2014)
# Species on record: Rattus norvegicus
# Assay: Binding affinity to rat tail type 1 collagen assessed as collagen protection activity against Clostridium histolyticum collagenase-mediated digestion at 10 uM after 180 mins by Sirius red dye based microplate reader analysis relative to norzoanthamine
# Outline: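 Acid-solubilized rat tail type I collagen diluted to 1.11 mg/mL in 50 mM Tris (pH 7.4) with 100 mM NaCl and 5 mM CaCl₂. Compound in the same buffer added, 5 min at 37 °C. Digestion started with 2 mg/mL Clostridium histolyticum collagenase at 37 °C. Aliquots at 30–180 min stained with Sirius red, 30 min room temperature, then centrifuged. Remaining collagen at 180 min normalized to norzoanthamine; buffer-only negative control; up to five samples per test.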
row,Structure (SMILES),Activity [%]
1,C[C@H]1C[C@@H]2CN(Cc3ccc4ccccc4c3)[C@H](C1)O2,65
2,C[C@H]1C[C@@H]2CN(Cc3ccccc3)[C@H](C1)O2,47
3,C[C@H]1C[C@@H]2CN(C(=O)OC(C)(C)C)[C@H](C1)O2,23
4,C[C@H]1C[C@@H]2CN(Cc3ccc(-c4ccccc4)cc3)[C@H](C1)O2,20
5,C[C@H]1C[C@@H]2CN[C@H](C1)O2,31
6,COC(=O)c1ccccc1-c1ccc(CN2C[C@H]3C[C@H](C)C[C@@H]2O3)cc1,25
7,CCCCc1ccc(CN2C[C@H]3C[C@H](C)C[C@@H]2O3)cc1,45
8,C[C@H]1C[C@@H]2CN3[C@](CC[C@@]4(C)[C@]5(C)CCC[C@]34OC(=O)C5)(C1)O2,100
9,COC(=O)c1cccc(CN2C[C@H]3C[C@H](C)C[C@@H]2O3)c1,25

# Results, then the compound that gave them:
row,Activity [%],Structure (SMILES)
1,76,C[C@@H]1C[C@H]2CN3[C@@](CC[C@]4(C)[C@@]5(C)CCC[C@@]34OC(=O)C5)(C1)O2
2,15,COCCN1CCC[C@@]2(C)[C@]3(C)CCC[C@]12OC(=O)C3
3,5,COC(=O)C[C@@]1(C)[C@H]2C(=O)C[C@@H]3C(=O)C=C(C)C[C@H]3[C@]2(C)C=C2N3C[C@H]4C[C@H](C)C[C@]3(CC[C@]21C)O4
4,11,C[C@@]12CCC[C@]3(OC(=O)C1)N(Cc1ccccc1)CCC[C@@]23C
5,17,CCCCN1CCC[C@@]2(C)[C@]3(C)CCC[C@]12OC(=O)C3
6,31,C[C@H]1C[C@@H]2CN3C4=CCCC[C@]4(C)CC[C@@]3(C1)O2
